{
  "source": "ChEMBL document CHEMBL1157607",
  "about": "“Piracetam defines a new binding site for allosteric modulators of alpha-amino-3-hydroxy-5-methyl-4-isoxazole-propionic acid (AMPA) receptors” (J Med Chem, 2010)",
  "key": {"[1]": {"assay": "Binding affinity to subsite B/B' and subsite C/C' in S1S2 domain of GluA2 receptor expressed in Escherichia coli by crystallography", "summary_of_the_method": "(§1)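 GluA2 S1S2 domain (flip form via N754S, GluA2i) expressed in E. coli Origami B (DE3) cells, IPTG 0.5 mM final at 20°C for 20 h. Purified by Ni-NTA, sizing and ion exchange with glutamate in all buffers. Protein at 0.3 mM with 10 mM glutamate, ligand 5 mM final. Co-crystals grown by hanging drop at 4°C against 16–18% PEG 8K, 0.1 M sodium cacodylate, 0.1–0.15 M zinc acetate, pH 6.5.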"}, "[2]": {"assay": "Binding affinity to subsite C/C' in S1S2 domain of GluA2 receptor expressed in Escherichia coli by crystallography", "summary_of_the_method": "as §1"}, "[3]": {"assay": "Binding affinity to subsite A in S1S2 domain of GluA2 receptor expressed in Escherichia coli by crystallography", "summary_of_the_method": "as §1"}},
  "note": "Calls of active or inactive are those of the source. The rule behind the calls is not given here.",
  "data": [
    {"molecule": "NS(=O)(=O)c1cc2c(cc1Cl)NC(C(Cl)Cl)NS2(=O)=O", "note": "(stereo not given)", "values": [
      {"measurement": "Activity", "setting": "[1]", "result": "Active"}
    ]},
    {"molecule": "NS(=O)(=O)c1cc2c(cc1Cl)NCNS2(=O)=O", "values": [
      {"measurement": "Activity", "setting": "[2]", "result": "Active"}
    ]},
    {"molecule": "NS(=O)(=O)c1cc2c(cc1C(F)(F)F)NCNS2(=O)=O", "values": [
      {"measurement": "Activity", "setting": "[2]", "result": "Active"}
    ]},
    {"molecule": "C=CCSCC1Nc2cc(Cl)c(S(N)(=O)=O)cc2S(=O)(=O)N1", "note": "(stereo not given)", "values": [
      {"measurement": "Activity", "setting": "[1]", "result": "Active"}
    ]},
    {"molecule": "COc1ccc(C(=O)N2CCCC2=O)cc1", "values": [
      {"measurement": "Activity", "setting": "[3]", "result": "Active"},
      {"measurement": "Activity", "setting": "[1]", "result": "Active"}
    ]},
    {"molecule": "CC1Nc2ccc(Cl)cc2S(=O)(=O)N1", "note": "(stereo not given)", "values": [
      {"measurement": "Activity", "setting": "[2]", "result": "Active"}
    ]},
    {"molecule": "NS(=O)(=O)c1cc2c(cc1Cl)NC(C1CC3C=CC1C3)NS2(=O)=O", "note": "(stereo not given)", "values": [
      {"measurement": "Activity", "setting": "[1]", "result": "Active"}
    ]},
    {"molecule": "O=C1c2cc3c(cc2OC2CCCN12)OCCO3", "note": "(stereo not given)", "values": [
      {"measurement": "Activity", "setting": "[3]", "result": "Active"},
      {"measurement": "Activity", "setting": "[1]", "result": "Active"}
    ]}
  ]
}
